HIF activator: HIF pathway transcriptional activation; AID 1910; activation, % at 7.5 µM (by protocol); U2OS HRE-luciferase reporter, luminescence; normalized: DMSO 0%, desferrioxamine 100%; 300,000 compounds, 0.32% hits;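 active = mean activation of at least 10% of the iron chelator positive control signal, with at least half of replicates also reaching 10%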
NR2E3 ag-1: human photoreceptor-specific nuclear receptor agonism; Q9Y5X4; CHO-S Gal4-NCOR/VP16-NR2E3 two-hybrid, luciferase; inhibition of corepressor binding, % at 3.98 µM; 360,000 compounds, 0.35% hits;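 active = inhibition above the mean of all tested compounds plus 3 SD, cut at about 70% in these data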;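 note: 0% = DMSO with NR2E3 transfected cells and 100% = cells lacking NR2E3 construct; higher means lower luciferase signal from less NR2E3 corepressor binding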
Target sequence (Q9Y5X4 whole entry, looked up, the tested form may be a part): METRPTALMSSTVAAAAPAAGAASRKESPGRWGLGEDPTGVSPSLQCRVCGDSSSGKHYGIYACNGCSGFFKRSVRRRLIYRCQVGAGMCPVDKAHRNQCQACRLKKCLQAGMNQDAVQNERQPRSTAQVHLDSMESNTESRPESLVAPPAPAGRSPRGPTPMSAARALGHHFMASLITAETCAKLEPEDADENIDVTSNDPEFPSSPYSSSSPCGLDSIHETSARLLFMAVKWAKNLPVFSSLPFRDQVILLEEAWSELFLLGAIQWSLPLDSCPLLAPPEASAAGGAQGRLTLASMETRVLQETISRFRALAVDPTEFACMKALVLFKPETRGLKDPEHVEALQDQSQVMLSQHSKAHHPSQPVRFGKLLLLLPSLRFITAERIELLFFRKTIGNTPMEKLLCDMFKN
TROY NFkB inh: TROY signaling inhibition | Q293 LMP1-TROYcd NF-kB luciferase reporter, 4 h | inhibition, % at 10 µM | 360,000 compounds, 0.98% hits;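 active = compounds whose plate-normalised and pattern-corrected inhibition of the luciferase reporter signal at the single screening dose is 50% or more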
NR2E3 ag-2: NR2E3 (human) agonism; Q9Y5X4; GST-NR2E3/biotin-RetCOR TR-FRET, 1536-well; inhibition of corepressor binding, % at 4.78 µM; 320,000 compounds, 0.12% hits; AID 2300;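 active = percent inhibition above the cutoff of mean plus 3 SD of all tested compounds, set per screening campaign, cut at about 20% in these data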;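 note: 0% = DMSO wells and 100% = biotin wells as full block of FRET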
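Material: NR2E3–RetCOR corepressor complex / Incubation: Compound–protein incubation for 5 h at 4 °C / Dosing: compound at 4.8 µM, single dose / Detection: time-resolved FRET / Benchmarks: high control biotin, low control 0.6% DMSO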
LMP1 NFkB inh: inhibitors of Epstein-Barr LMP1-induced NF-kappaB reporter; LMP1-induced NF-kappaB luciferase reporter cells, luminescence; inhibition, % at 12.5 µM; 350,000 compounds, 0.69% hits; AID 504558; in the data active = inhibition above about 41%;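 note: 0% = neutral control wells and 100% = reference inhibitor control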
NR2E3 ag conf: confirmation of human NR2E3 agonists. shares compounds with NR2E3 ag-1. CHO-S mammalian two-hybrid NR2E3-NCOR, luciferase luminescence. 2,300 compounds, 51% hits. inhibition, % at 3.98 µM;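 active = average inhibition above a cutoff equal to the mean inhibition of all tested compounds plus one SD, cut at about 70% in these data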;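 note: 0% = DMSO in NR2E3 cells and 100% = DMSO in cells lacking NR2E3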
VP16 counter: GAL4-VP16 reporter inhibition in NR2E3 agonist counterscreen. shares compounds with NR2E3 ag-1. CHO-S GAL4-VP16 luciferase reporter, luminescence. inhibition, % at 3.98 µM. 2,300 compounds, 29% hits. AID 624379;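 active = mean inhibition above a cutoff equal to the average over all tested compounds plus one standard deviation, cut at about 70% in these data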;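 note: luciferase from a UAS reporter driven by GAL4-VP16 transactivation; 0% = DMSO with VP16-transfected cells and 100% = DMSO with cells lacking VP16; higher means less reporter light so more repression of VP16 activity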
An asterisk follows results filed as active. Rows were chosen to be rich in hits. Some 2% of all compounds tested hit in one or more screens of this group.

Screening COc1cccc(COc2ccccc2C2Nc3ccc(Br)cc3C(=O)N2NC(=O)c2ccncc2)c1 (stereo not drawn) returned HIF activator 1.6, NR2E3 ag-1 48.0, TROY NFkB inh -54.3, NR2E3 ag-2 2.8, LMP1 NFkB inh -4.0, NR2E3 ag conf 64.8 and VP16 counter 30.2.
Screening CCOc1ccc(Nc2cc(C)nc(-n3nc(C)cc3C)n2)cc1 returned HIF activator 0.1, NR2E3 ag-1 83.6*, TROY NFkB inh 18.8, NR2E3 ag-2 -2.4, LMP1 NFkB inh 9.7, NR2E3 ag conf 28.4 and VP16 counter 32.0.
For COCc1cc(=O)n2[nH]c(C)c(-c3ccc(Cl)cc3)c2n1 the results were NR2E3 ag-1 51.2, TROY NFkB inh -0.4, LMP1 NFkB inh 12.3, NR2E3 ag conf 41.8 and VP16 counter 35.4.
For COc1ccc(Nc2nc(N3CCN(S(=O)(=O)N(C)C)CC3)nc3ccccc23)cc1 the results were HIF activator 1.2, NR2E3 ag-1 13.3, TROY NFkB inh -10.6, NR2E3 ag-2 0.3 and LMP1 NFkB inh -4.8.
Screening CN(CCCC(=O)NCc1ccccc1)S(=O)(=O)c1ccc([N+](=O)[O-])cc1 returned HIF activator -0.4, NR2E3 ag-1 -7.7, TROY NFkB inh -9.5, NR2E3 ag-2 -0.1 and LMP1 NFkB inh -4.9.
`CCOc1ccccc1N(CC)C(=O)c1ccc2c(=O)n3c(nc2c1)CCCCC3` gave HIF activator -0.7, NR2E3 ag-1 0.6, TROY NFkB inh -2.4, NR2E3 ag-2 -1.7 and LMP1 NFkB inh 2.3.
`O=C(c1ccco1)N1CCN(S(=O)(=O)c2ccc(Oc3ccccc3)cc2)CC1` gave HIF activator 0.2, NR2E3 ag-1 48.5, TROY NFkB inh -0.9, NR2E3 ag-2 0.6, LMP1 NFkB inh -6.6, NR2E3 ag conf 48.3 and VP16 counter 65.6.
Screening Fc1ccc2[nH]c3c(NCc4ccccc4)ncnc3c2c1 returned HIF activator 2.7, NR2E3 ag-1 90.0*, TROY NFkB inh 52.1*, NR2E3 ag-2 -2.2, LMP1 NFkB inh 32.4, NR2E3 ag conf 97.5* and VP16 counter 86.8*.
COc1ccc(-c2sc3ccc(N4CCOCC4)cc3c2C#CC2(O)CCCCC2)cc1 was read as NR2E3 ag-1 7.8, TROY NFkB inh -10.8 and LMP1 NFkB inh -6.3.
`O=C(NCCc1ccccc1)c1cc(S(=O)(=O)N2CCCCC2)c[nH]1` gave NR2E3 ag-1 -0.9 and TROY NFkB inh -3.0.
For COc1ccc(/C=N/Nc2cc(C)nc(-n3nc(C)cc3C)n2)c(OC)c1 the results were HIF activator 8.2, NR2E3 ag-1 64.5, TROY NFkB inh -15.2, NR2E3 ag-2 1.6, LMP1 NFkB inh 3.7, NR2E3 ag conf 7.8 and VP16 counter 5.4.
Screening C/C(=N\NC(=S)NCCc1ccccc1)c1ccc(Cl)cc1 returned HIF activator -0.4, NR2E3 ag-1 54.4, TROY NFkB inh -6.3, NR2E3 ag-2 -1.8, LMP1 NFkB inh -1.9, NR2E3 ag conf 20.3 and VP16 counter -25.2.
O=C(NCc1cccnc1)c1ccc(-c2ccc(F)c(F)c2)c2ccoc12 was read as NR2E3 ag-1 76.3*, TROY NFkB inh 18.2, NR2E3 ag conf 95.7* and VP16 counter 75.9*.
Screening CC(C)CC(N)c1csc(NC(=O)c2cc(C(C)(C)C)nn2Cc2ccccc2)n1 (stereo not drawn) returned NR2E3 ag-1 52.4, TROY NFkB inh -5.8, NR2E3 ag conf 13.7 and VP16 counter 7.4.
Screening Cc1cccc(-c2cccc3nccn23)c1 returned NR2E3 ag-1 6.2 and TROY NFkB inh -7.6.
Oc1ccccc1/C=N/NC(=S)NC1CC2CCC1C2 (stereo not drawn) was read as HIF activator 2.2, NR2E3 ag-1 47.8, TROY NFkB inh -39.1, NR2E3 ag-2 3.1, LMP1 NFkB inh -12.2, NR2E3 ag conf -163.9 and VP16 counter -101.0.
`CCN(CC)S(=O)(=O)c1cc(NC(=O)CNc2cccc(S(=O)(=O)N3CCCC3)c2)ccc1C` gave HIF activator 0.4, NR2E3 ag-1 69.8, TROY NFkB inh 24.7, NR2E3 ag-2 1.8, LMP1 NFkB inh 24.9, NR2E3 ag conf 61.1 and VP16 counter 52.6.
For CCCC(=O)c1ccc(N2CCN(C(=O)c3ccccc3Br)CC2)c(F)c1 the results were HIF activator 0.8, NR2E3 ag-1 83.6*, TROY NFkB inh 9.4, NR2E3 ag-2 0.5, LMP1 NFkB inh 17.7, NR2E3 ag conf 73.7* and VP16 counter 67.7.
O=C(NCCc1cccs1)c1ccc(Cl)cc1 was read as HIF activator -1.8, NR2E3 ag-1 -97.7, TROY NFkB inh 3.4, NR2E3 ag-2 2.4 and LMP1 NFkB inh 8.9.
COc1ccccc1NS(=O)(=O)c1cc(NC(=O)c2ccc3ccccc3n2)ccc1Cl was read as HIF activator 0.0, NR2E3 ag-1 -17.5, TROY NFkB inh 6.5, NR2E3 ag-2 1.7 and LMP1 NFkB inh 0.5.
Screening Cc1ccsc1C(=O)NNC(=O)c1ccncc1 returned NR2E3 ag-1 -8.9, TROY NFkB inh 7.0 and LMP1 NFkB inh 3.0.
`Cc1cc(/C=N/n2cnnc2)c(C)n1-c1ccc(Cl)cc1` gave HIF activator -0.4, NR2E3 ag-1 0.9, TROY NFkB inh -25.0, NR2E3 ag-2 2.6 and LMP1 NFkB inh 3.3.
Screening O=C(CSc1ccccn1)Nc1ccc(NC(=O)CSc2ccccn2)cc1 returned HIF activator 0.3, NR2E3 ag-1 -13.4, TROY NFkB inh -6.5, NR2E3 ag-2 -1.6 and LMP1 NFkB inh -3.3.
CC1=C(C(=O)N(C(C)C)C(C)C)CC(CC(=O)NC2CCCC2)C(=O)N1Cc1ccc(F)cc1 (stereo not drawn) was read as NR2E3 ag-1 -0.6 and TROY NFkB inh 6.7.
For CC(=O)N1c2ccc(S(=O)(=O)N3CCC(C(=O)N4CCN(c5ccc(Cl)cc5)CC4)CC3)cc2CC1C (stereo not drawn) the results were HIF activator 0.7, NR2E3 ag-1 64.8, TROY NFkB inh 10.8, NR2E3 ag-2 2.1, LMP1 NFkB inh inconclusive, NR2E3 ag conf 77.2* and VP16 counter 68.1.
For CC1=C(C(=O)NC2CCCc3c2cnn3-c2ccc(F)cc2F)OCCO1 (stereo not drawn) the results were HIF activator 0.4, NR2E3 ag-1 65.8, TROY NFkB inh 12.3, NR2E3 ag-2 3.2, LMP1 NFkB inh 10.5, NR2E3 ag conf 28.0 and VP16 counter 33.4.

Screens (PubChem)
